Assay outcomes deposited in PubChem by several laboratories.
Hits are enriched below; roughly 6.5% of the tested compounds scored in any of these assays.
Calb biofilm kill – kills Candida albicans biofilms; 0.14% of 85,000 active; C. albicans biofilm + clotrimazole, Alamar Blue; inhibition, % at 6 µM;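 active means inhibition above 20%; inactive means inhibition below 20%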;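 further: preformed 24 hr biofilms exposed to compound for 48 hr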
PostGolgi yeast – growth inhibition of a yeast mutant, post-Golgi transport screen | post-Golgi transport phenotypic cell assay | inhibition, % at 10 µM | 0.9% of 98,000 active | AID 739;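 further: yeast cells grown in 1536-well plates; yeast grown about 18 h at 30C before absorbance read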
Ecoli WT expand – blocks growth of wild type E. coli BW25113; OD600 absorbance; growth inhibition, % at 100 µM; 0.15% of 98,000 active; AID 710;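 active means growth inhibition above about 50% at one test dose, limit read from the data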;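 further: growth measured after 20 h incubation at 37 °C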
PTK2B oligo ant – antagonists of human Pyk2 oligomerization | Q293 cells, Pyk2 FERM NanoBiT luminescence; stronger effect = lower value | z-score (the deposit names both 25 µM and 10 µM) | 0.83% of 99,000 active | AID 1347419;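 active means Z-score of -3 or lower, scaled per plate to the spread of control and sample wells; inactive means z-score above -3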;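 further: negative z-score means lost luminescence so less FERM oligomerization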
Target sequence (Q14289 whole entry, looked up): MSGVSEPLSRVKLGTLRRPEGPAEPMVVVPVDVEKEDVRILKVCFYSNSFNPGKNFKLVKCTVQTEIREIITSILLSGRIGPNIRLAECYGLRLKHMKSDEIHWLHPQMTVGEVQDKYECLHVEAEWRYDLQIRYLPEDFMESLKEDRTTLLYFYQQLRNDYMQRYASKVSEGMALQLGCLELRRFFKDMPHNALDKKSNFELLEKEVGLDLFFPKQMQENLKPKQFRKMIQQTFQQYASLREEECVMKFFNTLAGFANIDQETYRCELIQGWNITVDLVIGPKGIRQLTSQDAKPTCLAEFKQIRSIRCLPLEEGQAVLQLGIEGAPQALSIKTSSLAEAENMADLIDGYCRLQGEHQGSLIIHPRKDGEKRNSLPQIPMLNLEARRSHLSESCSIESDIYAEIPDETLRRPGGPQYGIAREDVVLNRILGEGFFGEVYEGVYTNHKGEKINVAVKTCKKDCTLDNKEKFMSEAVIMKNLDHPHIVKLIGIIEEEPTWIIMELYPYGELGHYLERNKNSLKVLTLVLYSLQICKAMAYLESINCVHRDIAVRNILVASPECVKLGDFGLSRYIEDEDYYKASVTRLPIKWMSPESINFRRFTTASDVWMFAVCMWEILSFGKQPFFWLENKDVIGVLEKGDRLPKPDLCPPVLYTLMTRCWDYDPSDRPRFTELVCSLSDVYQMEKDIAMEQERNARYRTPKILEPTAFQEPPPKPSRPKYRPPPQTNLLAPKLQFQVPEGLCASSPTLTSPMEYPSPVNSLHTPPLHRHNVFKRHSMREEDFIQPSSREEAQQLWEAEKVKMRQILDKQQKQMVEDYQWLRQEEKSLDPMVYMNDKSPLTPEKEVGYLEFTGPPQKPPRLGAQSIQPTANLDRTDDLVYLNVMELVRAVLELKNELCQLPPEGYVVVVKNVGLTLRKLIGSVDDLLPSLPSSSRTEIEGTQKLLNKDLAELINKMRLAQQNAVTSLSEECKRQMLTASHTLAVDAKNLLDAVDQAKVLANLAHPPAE
tolC growth inh – growth inhibitors of E. coli BW25113 tolC mutant. OD615. growth inhibition, % at 10 µM (by protocol). 2.2% of 65,000 active;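 active means growth inhibition at or above a cutoff equal to the mean over every tested compound plus 3 SD, cut at about 60% in these data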;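 further: growth measured after 20 h incubation at 37 °C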
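Doses: one dose of 10 µM final / Material: E. coli BW25113 ΔtolC::kan, tolC deletion mutant strain / Buffer or medium: LB with kanamycin 50 µg/mL / Evaluation: percent growth inhibition / Detection: optical density read at 615 nm / Incubation: 37 °C, 20 h exposure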
PostGolgi ctrl – yeast control strain growth, post-Golgi counter-screen; efflux-deficient yeast background strain, growth absorbance A615, 16 h; inhibition, % at 10 µM; 5% of 98,000 active
Hits are given with their value; - = inactive; . = not tested or not shown. Unless noted, no stated cut-off is given here; in the data, active means inhibition above about 30%; inactive means the rest.

SMILES	Calb biofilm kill	PostGolgi yeast	Ecoli WT expand	PTK2B oligo ant	tolC growth inh	PostGolgi ctrl
Cc1cccc(NC(=O)c2ccccc2OCC(=O)c2ccccc2)c1	.	-	-	-	.	30
CCOc1ccccc1C(=O)Nc1cccc(-c2nnc(-c3ccccc3)o2)c1	-	-	-	-	.	31
COc1ccc(-c2nn3c(-c4ccco4)nnc3s2)cc1OC	.	-	-	-	-	30.7
CC1=C(C(=O)OCC(C)C)C(c2ccc(F)cc2)NC(=O)N1 (stereo not drawn)	-	-	-	-	-	33
COc1ccc(S(=O)(=O)Nc2ccccc2C(=O)NCc2ccco2)cc1Br	-	-	-	-	83.2	-
CCOC(=O)N1CCN(C(=O)C(NS(=O)(=O)c2cccc3nsnc23)c2ccccc2)CC1 (stereo not drawn)	-	-	-	-	-	-
COc1ccccc1NS(=O)(=O)c1cc(C)ccc1C	-	-	-	-	.	-
COc1ccc(/C=N/n2c(=S)n(C)c3ccccc32)cc1OC	50	-	-	-	.	-
COc1ccc(-c2oc(/N=C/N3CCOCC3)c(C#N)c2-c2ccc(OC)cc2)cc1	-	-	-	-3.57	-	-
Cc1ccc(Cn2ccc(NC(=O)c3cc(CC(C)C)on3)n2)cc1	-	-	-	.	72	-
O=C(Nc1ccc(Nc2ccccc2)cc1)c1ccc(Br)o1	-	-	-	-	-	-
CC(=O)c1cn(CC(=O)NCc2ccc3c(c2)OCO3)c2ccccc12	-	-	-	-	-	-
O=C(CCN1CCCCC1)c1ccccc1	-	-	-	-	.	-
CCOc1ccc2nc(N3CCC(C(=O)N4CCN(c5ccccn5)CC4)CC3)sc2c1	-	-	-	.	-	43
O=[N+]([O-])c1cccc(/C=C/c2nc3ccc([N+](=O)[O-])cc3[nH]2)c1	.	-	-	-	.	72
CCCn1nnc(NC(=O)C(c2ccccc2)c2ccccc2)n1	-	34	-	-	.	-
N#Cc1nc(COc2ccccc2Cl)oc1NCc1cccnc1	-	59	-	-	.	47
COC(=O)c1ccc(Cn2cc(Cl)cn2)cc1	-	-	-	-	-	-
CCn1ncc(/C=N/NC(=O)c2ccc3c(c2)OCO3)c1C	.	-	-	-	.	33
c1ccc(-c2nnc(SCCC3OCCCO3)o2)cc1	.	-	-	-	.	-
CCN(C(=O)c1ccc(C(C)(C)C)cc1)c1nnc(Cn2nnc3ccccc32)s1	-	-	-	-	62	43
CC(C)c1ccc(OCc2nc(-c3ccccn3)no2)c(Br)c1	-	-	-	-	96.2	38.3
CC1=C(CC(=O)c2ccccc2)C(=O)c2ccccc2C1=O	.	-	-	-	.	-
COc1ccc(-c2cc3nc(C)c(CCC(=O)NCc4ccco4)c(C)n3n2)c(OC)c1	-	-	-	-	-	-
Cc1cccc(Cc2c(C)nc3c(C(=O)NCc4ccco4)cnn3c2C)c1	-	-	-	-	75.2	33.2
SMILES	Calb biofilm kill	PostGolgi yeast	Ecoli WT expand	PTK2B oligo ant	tolC growth inh	PostGolgi ctrl
CC1Cc2nc(SCC(=O)NCc3ccco3)n(Cc3ccccc3)c(=O)c2S1 (stereo not drawn)	-	-	-	.	-	43
Cc1ccc(S(=O)(=O)Cc2ccc(C(=O)OCc3ccccc3)cc2)cc1	-	-	-	-	.	35
O=C(NNC(=S)NC(=O)c1ccccc1[N+](=O)[O-])c1ccccc1	-	.	.	-	.	.
O=C(CC1C(=O)NCCN1C(=O)Nc1ccccc1)Nc1cccc(C(F)(F)F)c1 (stereo not drawn)	-	-	-	-3.2	-	-
Cc1nnc(NC(=O)c2ccc(S(=O)(=O)N3CCCCCC3)cc2)o1	.	-	-	-	-	-
Nc1cc(=O)[nH]c(SCc2nnnn2-c2ccc(Cl)cc2)n1	.	.	.	-	.	.
O=C(CCC(=O)c1cccs1)Nc1ccc(F)c(F)c1F	-	-	-	-	.	-
CC1CCN(C(=O)Nc2cccc(NC(=O)N3CCC(C)CC3)c2)CC1	-	-	-	-	-	30
CC(=O)c1cccc(NC(=O)CCS(=O)(=O)c2cccc3nsnc23)c1	-	-	-	-	.	33
CCOC(=O)C1CCN(CC(=O)Nc2c(C(=O)OC)[nH]c3ccc(Cl)cc23)CC1	-	-	-	-	-	-
CCSc1nnc(NC(=O)CSc2nccn2-c2cccc(C)c2C)s1	-	-	-	.	84	-
CNC(=S)N1N=C(c2ccc(Br)cc2)CC1c1ccc(Br)cc1 (stereo not drawn)	.	-	-	-	.	33
CCn1cc(C(=O)NCc2ccc3c(c2)OCO3)c(=O)c2cc(F)c(N3CCN(C)CC3)cc21	-	-	100	-	100	-
CN(C)CCC(=O)NCC1OCCc2ccccc21 (stereo not drawn)	-	-	-	-	.	-
COc1cc(/C=C(\C#N)c2ccccn2)ccc1OCc1ccc(Cl)cc1	.	.	.	-	.	.
CN(C)S(=O)(=O)c1ccc(S(=O)(=O)N(Cc2ccco2)Cc2ccccc2Cl)cc1	-	-	-	-	-	-
CCCN(CCC)CCNC(=O)C1c2ccccc2C(=O)N(CCOC)C1c1ccc(F)cc1 (stereo not drawn)	-	-	-	-	.	-
c1csc(C(c2nnnn2C2CCCC2)N2CCCC3(CCCCC3)C2)c1 (stereo not drawn)	-	-	-	-	.	-
Cn1c(=O)c2cc(S(=O)(=O)NC(C(=O)NCc3cccnc3)c3ccccc3)ccc2n(C)c1=O (stereo not drawn)	-	-	-	.	-	-
CCCc1cc2c(=O)c(-c3ccc4c(c3)OCCO4)coc2cc1OC(=O)c1ccco1	-	-	-	-3	.	-
N#Cc1c(-c2ccco2)cc(-c2ccc(F)cc2)nc1N	-	-	-	-	-	-
COC(=O)CN1C(=S)N(c2ccc(Cl)cc2)C(=O)C1CC(=O)Nc1ccc(Cl)cc1 (stereo not drawn)	.	-	-	-	.	-
CCCOC(=O)/C(C(N)=NCc1ccccc1)=C(\O)OCCC	-	-	-	-	62	-
Cc1onc(-c2c(F)cccc2Cl)c1C(=O)OCC(=O)Nc1c(C)n(C)n(-c2ccccc2)c1=O	-	-	-	-	-	-
COC(=O)CSc1nnc(-c2ccc(S(=O)(=O)NCc3ccccc3Cl)cc2)o1	-	-	-	-	.	-
SMILES	Calb biofilm kill	PostGolgi yeast	Ecoli WT expand	PTK2B oligo ant	tolC growth inh	PostGolgi ctrl
CCCN1Cc2cccc(C(=O)Nc3ccc(N4CCN(CC)CC4)cc3)c2C1=O	-	.	.	.	-	.
COc1ccc(N2CCN(CC(O)COc3ccc4c(c3)CCC4)CC2)cc1 (stereo not drawn)	-	-	-	-	.	38
Cc1ccc(O)c(-c2cc3ccccc3[nH]2)c1	-	-	-	-	100.0	-
COc1ccc(OC)c(-c2cc(C3CCN(c4ncccc4[N+](=O)[O-])CC3)[nH]n2)c1	-	-	-	-	.	-
CCCNC(=O)c1ccc2snnc2c1	-	.	.	-	.	.
O=[N+]([O-])c1cccnc1N1CCC(c2cc(-c3ccc(Cl)cc3Cl)n[nH]2)CC1	-	-	-	-	.	58.8
Cc1cc(OC(C)C)c2c(-c3ccccc3)cc(=O)oc2c1	-	-	-	-	.	-
CCCc1c(O)c2ccccc2[nH]c1=O	-	-	-	-	.	-
